# Legend:
# Cavia porcellus [1] = test: Tested in delayed hypersensitivity skin reaction (DHSR) after subcutaneous administration, activity reported as percent inhibition of erythema/induration of lesion; 22/51; type: functional
# Cavia porcellus [2] = test: Tested in delayed hypersensitivity skin reaction (DHSR) after subcutaneous administration, activity reported as percent inhibition of erythema/induration of lesion; 9/30; type: functional
# Method in brief: (§1)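 Male Hartley guinea pigs were sensitized with Mycobacterium tuberculosis in Freund's incomplete adjuvant, injected into each hind footpad and subcutaneously at the neck. After 3 weeks, 1.2 μg PPD was given intradermally. Compound in sesame oil was given sc, 3 animals per group, 30 min before and 5 h after PPD; screening dose 50 mg/kg.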
# Mus musculus [3] = test: Inhibition of Mouse active Arthus (MAA) reaction activity was determined for an ip dose of 150 mg/kg in mouse; 21-30%; type: functional; conditions: route intraperitoneal
# Mus musculus [4] = test: Inhibition of Mouse Active Arthus reaction following 150 mg/Kg i.p.; 41-60% inhibition.; type: functional; conditions: Mus musculus, ip
# Cavia porcellus [5] = test: Tested in delayed hypersensitivity skin reaction (DHSR) after subcutaneous administration, activity reported as percent inhibition of erythema/induration of lesion; 3/4; type: functional; method in brief: as §1
# Mus musculus [6] = test: Mouse active Arthus (MAA) reaction activity was determined for an ip dose of 150 mg/kg in mouse; type: functional; conditions: route intraperitoneal
# [7] = Acute toxicity as LD50 value was determined in mice administered intraperitoneally; type: organism-based; conditions: mouse, in vivo, ip
# Cavia porcellus [8] = test: Tested in delayed hypersensitivity skin reaction (DHSR) after subcutaneous administration, activity reported as percent inhibition of erythema/induration of lesion; 14/42; type: functional
# Mus musculus [9] = species: Mus musculus; test: The compound was evaluated for the mouse active Arthus (MAA) reaction activity expressed as inhibitory dose.; type: functional; conditions: read-out: ID50 (the source's name)
# Method in brief: (§2)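 CD-1 mice were sensitized ip with a 1:1 Freund's complete adjuvant emulsion containing BSA in saline, 5 weeks before challenge. Compound was suspended in 1% Na CMC in pyrogen-free saline and given as one ip or oral dose 1 h before skin challenge with BSA. Screening doses were 150 mg/kg ip and 300 mg/kg po, with some at 75 or 50 mg/kg ip. Lesions were excised 3.5 h after challenge and weighed against controls.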
# [10] = Therapeutic ratio was determined for intraperitoneal administration; type: ADME; conditions: ip; read-out: TR
# Cavia porcellus [11] = test: Tested in delayed hypersensitivity skin reaction (DHSR) after subcutaneous administration, activity reported as percent inhibition of erythema/induration of lesion; 10/0; type: functional
# Mus musculus [12] = test: The compound was evaluated for the mouse active Arthus (MAA) reaction activity for an ip dose of 150 mg/kg in mouse; type: functional; conditions: route intraperitoneal; method in brief: as §2
# Mus musculus [13] = test: The compound was evaluated for the mouse active Arthus (MAA) reaction activity for peroral dose of 300 mg/kg in mouse; 31-40%; type: functional; conditions: route oral; method in brief: as §2
# Cavia porcellus [14] = test: Tested in delayed hypersensitivity skin reaction (DHSR) after subcutaneous administration, activity reported as percent inhibition of erythema/induration of lesion; 7/6; type: functional; method in brief: as §1
# Cavia porcellus [15] = test: Tested in delayed hypersensitivity skin reaction (DHSR) after subcutaneous administration, activity reported as percent inhibition of erythema/induration of lesion; 15/0; type: functional
# Mus musculus [16] = test: Inhibition of Mouse active Arthus (MAA) reaction activity was determined for peroral dose of 300 mg/kg in mouse; 21-30%; type: functional; conditions: route oral
# Cavia porcellus [17] = test: Tested in delayed hypersensitivity skin reaction (DHSR) after subcutaneous administration, activity reported as percent inhibition of erythema/induration of lesion; 3/10; type: functional; method in brief: as §1
# Cavia porcellus [18] = test: The compound was evaluated for the delayed hypersensitivity skin reaction (DHSR) activity after subcutaneous administration; 23/37
# Mus musculus [19] = test: The compound was evaluated for the mouse active Arthus (MAA) reaction activity for an ip dose of 150 mg/kg in mouse; 31-40%; type: functional; conditions: route intraperitoneal; method in brief: as §2
# Cavia porcellus [20] = test: The compound was evaluated for the delayed hypersensitivity skin reaction (DHSR) activity after subcutaneous administration; 15/21
# Cavia porcellus [21] = test: Tested in delayed hypersensitivity skin reaction (DHSR) after subcutaneous administration, activity reported as percent inhibition of erythema/induration of lesion; 17/49; type: functional
# Mus musculus [22] = test: Mouse active Arthus (MAA) reaction activity was determined for an ip dose of 150 mg/kg in mouse; 31-40%; type: functional; conditions: route intraperitoneal
# Mus musculus [23] = test: Mouse active Arthus (MAA) reaction activity was determined for an peroral dose of 300 mg/kg in mouse; type: functional; conditions: route oral
structure (smiles),measurement,setting,value
CN1CCN(CCCN2N=C3/C(=C/c4ccccc4)COCC3C2c2ccccc2)CC1 (stereo not given),Activity,Cavia porcellus [1],22
CCCN1N=C2/C(=C/c3ccccc3)COCC2C1c1ccccc1 (stereo not given),Activity,Cavia porcellus [2],9
same,inhibition in vivo at 150 mg/kg,Mus musculus [3],21%
O=S1(=O)C/C(=C\c2ccccc2)C2=NNC(c3ccccc3)C2C1 (stereo not given),inhibition in vivo at 150 mg/kg,Mus musculus [4],41%
same,Activity,Cavia porcellus [5],3
Cc1ccccc1/C=C1\CS(=O)(=O)CC2C1=NN(CCCN1CCN(C)CC1)C2c1ccccc1C.O=C(O)/C=C\C(=O)O (stereo not given),inhibition in vivo at 150 mg/kg,Mus musculus [6],> 60%
same,LD50,[7],130 mg/kg
same,Activity,Cavia porcellus [8],14
same,ED50,Mus musculus [9],< 37.5 mg/kg
same,selectivity ratio,[10],< 3.5
Cc1ccc(/C=C2\CS(=O)(=O)CC3C2=NN(CCc2ccccc2)C3c2ccc(C)cc2)cc1 (stereo not given),Activity,Cavia porcellus [11],10
CN1CCN(CCCN2N=C3/C(=C/c4ccccc4)CS(=O)(=O)CC3C2c2ccccc2)CC1.O=C(O)/C=C\C(=O)O (stereo not given),inhibition in vivo at 150 mg/kg,Mus musculus [12],> 60%
same,inhibition in vivo at 300 mg/kg,Mus musculus [13],31%
same,Activity,Cavia porcellus [14],7
CC(C)(C)c1ccc(/C=C2\CS(=O)(=O)CC3C2=NN(CC2CC2)C3c2ccc(C(C)(C)C)cc2)cc1 (stereo not given),Activity,Cavia porcellus [15],15
CCCN1N=C2/C(=C/c3ccccc3)CS(=O)(=O)CC2C1c1ccccc1 (stereo not given),inhibition in vivo at 300 mg/kg,Mus musculus [16],21%
same,inhibition in vivo at 150 mg/kg,Mus musculus [4],41%
same,Activity,Cavia porcellus [17],3
C(=C1/CSCC2C1=NNC2c1ccccc1)/c1ccccc1 (stereo not given),Activity,Cavia porcellus [18],23
same,inhibition in vivo at 150 mg/kg,Mus musculus [4],41%
CCCn1nc(-c2ccc(C)cc2)c2c1/C(=C/c1ccc(C)cc1)CSC2,inhibition in vivo at 150 mg/kg,Mus musculus [19],31%
same,Activity,Cavia porcellus [20],15
CCCN1N=C2/C(=C/c3ccc(OC)cc3)CS(=O)(=O)CC2C1c1ccc(OC)cc1 (stereo not given),Activity,Cavia porcellus [21],17
same,inhibition in vivo at 150 mg/kg,Mus musculus [22],31%
same,inhibition in vivo at 300 mg/kg,Mus musculus [23],< 20%
